ChEMBL document CHEMBL1155603, “Stilbene glycoside sulfates from Polygonum cuspidatum” (J Nat Prod, 2000)
Activity calls are given as the source filed them. The rule behind the calls is not given here.

How the values were obtained:
Candida albicans = assay: Antifungal activity against Candida albicans; format: functional, organism-based
Summary of the method: (§1)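 In vitro susceptibility test on yeasts, run by the National Committee for Clinical and Laboratory Standards procedure.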

Fonsecaea pedrosoi = assay: Antifungal activity against Fonsecaea pedrosoi; format: functional, organism-based
Candida tropicalis = assay: Antifungal activity against Candida tropicalis; format: functional, organism-based; summary of the method: as §1
Sporothrix schenckii = assay: Antifungal activity against Sporothrix schenckii; format: functional, organism-based
Candida parapsilosis = assay: Antifungal activity against Candida parapsilosis; format: functional, organism-based; summary of the method: as §1
Cryptococcus neoformans = assay: Antifungal activity against Cryptococcus neoformans; format: functional, organism-based; summary of the method: as §1
Trichophyton rubrum = assay: Antifungal activity against Trichophyton rubrum; format: functional, organism-based
Aspergillus fumigatus = assay: Antifungal activity against Aspergillus fumigatus; format: functional, organism-based
A549 = assay: Cytotoxicity against human A549 cells after 96 hrs by MTT assay; format: functional, cell-based; settings: A549, 96 h

O=S(=O)(O)O[C@H]1[C@H](Oc2cc(O)cc(/C=C/c3ccc(O)cc3)c2)O[C@H](CO)[C@@H](O)[C@@H]1O
Activity (Candida albicans): inactive
Activity (Fonsecaea pedrosoi): inactive
Activity (Candida tropicalis): inactive
Activity (Sporothrix schenckii): inactive
Activity (Candida parapsilosis): inactive
Activity (Cryptococcus neoformans): inactive
Activity (Trichophyton rubrum): inactive
Activity (Aspergillus fumigatus): inactive

O=S(=O)(O)Oc1ccc(/C=C/c2cc(O)cc(O[C@@H]3O[C@H](CO)[C@@H](O)[C@H](O)[C@H]3O)c2)cc1
Activity (Candida albicans): inactive
Activity (Fonsecaea pedrosoi): inactive
Activity (Candida tropicalis): inactive
Activity (Sporothrix schenckii): inactive
Activity (Candida parapsilosis): inactive
Activity (Cryptococcus neoformans): inactive
Activity (Trichophyton rubrum): inactive
Activity (Aspergillus fumigatus): inactive

O=S(=O)(O)OC[C@H]1O[C@@H](Oc2cc(O)cc(/C=C/c3ccc(O)cc3)c2)[C@H](O)[C@@H](O)[C@@H]1O
Activity (Candida albicans): inactive
Activity (Fonsecaea pedrosoi): inactive
Activity (Candida tropicalis): inactive
Activity (Sporothrix schenckii): inactive
Activity (Candida parapsilosis): inactive
Activity (Cryptococcus neoformans): inactive
Activity (Trichophyton rubrum): inactive
Activity (Aspergillus fumigatus): inactive

O=S(=O)(O)Oc1cc(/C=C\c2ccc(O)cc2)cc(O[C@@H]2O[C@H](CO)[C@@H](O)[C@H](O)[C@H]2O)c1
Activity (Candida albicans): inactive
Activity (Fonsecaea pedrosoi): inactive
Activity (Candida tropicalis): inactive
Activity (Sporothrix schenckii): inactive
Activity (Candida parapsilosis): inactive
Activity (Cryptococcus neoformans): inactive
Activity (Trichophyton rubrum): inactive
Activity (Aspergillus fumigatus): inactive

O=S(=O)([O-])O[C@H]1[C@H](O)[C@@H](O)[C@H](Oc2cc(O)cc(/C=C/c3ccc(O)cc3)c2)O[C@@H]1CO.[K+]
Activity (Candida albicans): inactive
Activity (Fonsecaea pedrosoi): inactive
IC50 (A549): 80 µg/mL
Activity (Candida tropicalis): inactive
Activity (Sporothrix schenckii): inactive
Activity (Candida parapsilosis): inactive
Activity (Cryptococcus neoformans): inactive
Activity (Trichophyton rubrum): inactive
Activity (Aspergillus fumigatus): inactive

O=S(=O)(O)OC[C@H]1O[C@@H](Oc2cc(O)cc(/C=C\c3ccc(O)cc3)c2)[C@H](O)[C@@H](O)[C@@H]1O
Activity (Candida albicans): inactive
Activity (Fonsecaea pedrosoi): inactive
Activity (Candida tropicalis): inactive
Activity (Sporothrix schenckii): inactive
Activity (Candida parapsilosis): inactive
Activity (Cryptococcus neoformans): inactive
Activity (Trichophyton rubrum): inactive
Activity (Aspergillus fumigatus): inactive

O=S(=O)(O)Oc1cc(/C=C/c2ccc(O)cc2)cc(O[C@@H]2O[C@H](CO)[C@@H](O)[C@H](O)[C@H]2O)c1
Activity (Candida albicans): inactive
Activity (Fonsecaea pedrosoi): inactive
Activity (Candida tropicalis): inactive
Activity (Sporothrix schenckii): inactive
Activity (Candida parapsilosis): inactive
Activity (Cryptococcus neoformans): inactive
Activity (Trichophyton rubrum): inactive
Activity (Aspergillus fumigatus): inactive

O=S(=O)(O)O[C@H]1[C@H](O)[C@@H](O)[C@H](Oc2cc(O)cc(/C=C\c3ccc(O)cc3)c2)O[C@@H]1CO
Activity (Candida albicans): inactive
Activity (Fonsecaea pedrosoi): inactive
Activity (Candida tropicalis): inactive
Activity (Sporothrix schenckii): inactive
Activity (Candida parapsilosis): inactive
Activity (Cryptococcus neoformans): inactive
Activity (Trichophyton rubrum): inactive
Activity (Aspergillus fumigatus): inactive

O=S(=O)(O)O[C@H]1[C@H](Oc2cc(O)cc(/C=C\c3ccc(O)cc3)c2)O[C@H](CO)[C@@H](O)[C@@H]1O
Activity (Candida albicans): inactive
Activity (Fonsecaea pedrosoi): inactive
Activity (Candida tropicalis): inactive
Activity (Sporothrix schenckii): inactive
Activity (Candida parapsilosis): inactive
Activity (Cryptococcus neoformans): inactive
Activity (Trichophyton rubrum): inactive
Activity (Aspergillus fumigatus): inactive
